Reference: ChEMBL document CHEMBL4304758, “Development of Peptide-Based Sirtuin Defatty-Acylase Inhibitors Identified by the Fluorescence Probe, SFP3, That Can Efficiently Measure Defatty-Acylase Activity of Sirtuin” (J Med Chem, 2019)
Non-standard residues stand in square brackets, D forms with d. Residues, ends and D or L forms follow the SMILES beside them. *: point of attachment. Phenylacetyl(4-E-phenylazo) = O=C(Cc1ccc(/N=N/c2ccccc2)cc1)*; Lys(thiomyristoyl) = CCCCCCCCCCCCCC(=S)NCCCC[C@H](N)C(=O)O; X5 = CCN(CC)c1ccc(/N=N/c2ccc(CC(=O)*)cc2)cc1; X3 = CN(C)c1ccc(/N=N/c2ccc(CCC(=O)*)cc2)cc1; X4 = CN(C)c1ccc(/N=N/c2ccc(CC(=O)*)cc2)cc1; X2 = CN(C)c1ccc(/N=N/c2ccc(C(=O)*)cc2)cc1; X1 = O=C(Cc1ccc(/N=N/c2ccc(O)cc2)cc1)*

Tests used:
[1] = target: T1, NAD-dependent protein deacetylase sirtuin-1 (Homo sapiens, UniProt Q96EB6); test: Inhibition of recombinant human C-terminal His6-tagged SIRT1 (Met1 to Ser747 residues) demyristoylase activity expressed in Escherichia coli using p53(Myr)-AMC as substrate measured after 3 hrs in presence of NAD+ and trypsin by fluorescence assay
T1 sequence (Q96EB6 whole entry): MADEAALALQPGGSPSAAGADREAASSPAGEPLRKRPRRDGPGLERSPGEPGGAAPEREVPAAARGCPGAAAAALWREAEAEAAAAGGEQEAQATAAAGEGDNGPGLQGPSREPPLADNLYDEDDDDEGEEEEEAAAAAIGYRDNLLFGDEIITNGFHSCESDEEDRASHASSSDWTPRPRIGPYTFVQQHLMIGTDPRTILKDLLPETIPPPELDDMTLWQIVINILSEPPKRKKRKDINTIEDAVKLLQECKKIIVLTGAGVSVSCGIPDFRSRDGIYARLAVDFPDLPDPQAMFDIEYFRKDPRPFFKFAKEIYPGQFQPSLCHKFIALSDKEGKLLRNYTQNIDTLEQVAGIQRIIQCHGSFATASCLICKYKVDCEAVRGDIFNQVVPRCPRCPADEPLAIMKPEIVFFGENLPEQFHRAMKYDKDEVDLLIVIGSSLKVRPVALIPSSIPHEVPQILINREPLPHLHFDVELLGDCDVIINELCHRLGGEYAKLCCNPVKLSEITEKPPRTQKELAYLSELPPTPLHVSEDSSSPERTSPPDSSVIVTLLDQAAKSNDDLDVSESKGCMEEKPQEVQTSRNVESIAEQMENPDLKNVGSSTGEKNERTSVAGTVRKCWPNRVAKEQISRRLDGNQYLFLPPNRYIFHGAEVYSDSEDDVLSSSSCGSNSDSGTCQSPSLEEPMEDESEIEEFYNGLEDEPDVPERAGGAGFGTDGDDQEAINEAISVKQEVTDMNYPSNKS
Outline: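 SIRT1 at 14 nM final with 50 μM p53(Myr)-AMC and 500 μM NAD⁺ in Tris-HCl pH 8.0/NaCl/DTT/Triton buffer, 0.5% DMSO, 3 h at room temperature. Trypsin (100 nM final) plus nicotinamide (1 mM final) then added. Fluorescence Ex 355/Em 460 nm read every 5 min for 20 min at 37 °C. n = 3.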

[2] = target: T2, NAD-dependent protein deacetylase sirtuin-2 (Homo sapiens, UniProt Q8IXJ6); test: Inhibition of recombinant human SIRT2 deacylation activity using Fluor de Lys Sirt2 as substrate measured at 5 mins interval for 30 mins in presence of NAD+ by fluorescence assay
T2 sequence (Q8IXJ6 whole entry): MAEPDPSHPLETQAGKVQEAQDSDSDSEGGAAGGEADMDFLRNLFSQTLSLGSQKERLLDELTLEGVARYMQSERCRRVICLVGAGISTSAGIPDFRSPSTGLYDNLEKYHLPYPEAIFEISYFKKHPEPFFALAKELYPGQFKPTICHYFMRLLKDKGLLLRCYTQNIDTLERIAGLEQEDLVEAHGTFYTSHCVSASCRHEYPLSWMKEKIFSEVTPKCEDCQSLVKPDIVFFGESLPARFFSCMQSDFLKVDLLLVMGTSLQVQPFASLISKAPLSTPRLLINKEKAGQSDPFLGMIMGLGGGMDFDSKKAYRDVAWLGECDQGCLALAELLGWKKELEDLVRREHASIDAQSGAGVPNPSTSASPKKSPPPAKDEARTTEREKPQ

[3] = target: T2, NAD-dependent protein deacetylase sirtuin-2; test: Inhibition of recombinant human SIRT2 demyristoylase activity using p53(Myr)-AMC as substrate measured after 3 hrs in presence of NAD+ and trypsin by fluorescence assay
[4] = target: T1, NAD-dependent protein deacetylase sirtuin-1; test: Inhibition of recombinant human C-terminal His6-tagged SIRT1 (Met1 to Ser747 residues) defatty-acylase activity expressed in Escherichia coli using SFP3 as substrate measured at 5 mins interval for 60 mins in presence of NAD+ by fluorescence assay
[5] = target: T2, NAD-dependent protein deacetylase sirtuin-2; test: Inhibition of recombinant human SIRT2 defatty-acylase activity using SFP3 as substrate measured at 5 mins interval for 60 mins in presence of NAD+ by fluorescence assay
[6] = target: T2, NAD-dependent protein deacetylase sirtuin-2; test: Drug metabolism assessed as recombinant human SIRT2-mediated deacylation by measuring dabcyl formation at 20 uM measured up to 4 hrs in presence of NAD+ by HPLC analysis; assay type: ADME
Outline: (§1)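 Compound at 20 μM final (0.2% DMSO) with 350 nM SIRT2 and 500 μM NAD⁺ at 37 °C in buffer I: 50 mM Tris-HCl pH 8.0, 150 mM NaCl, 1 mM DTT, 0.05% Triton X-100. Aliquots taken at 0 and 4 h. Reversed-phase HPLC, TFA water/acetonitrile gradient. Detection at 510, 350 or 254 nm depending on compound.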

[7] = target: T3, NAD-dependent protein deacetylase sirtuin-3, mitochondrial (Homo sapiens, UniProt Q9NTG7); test: Inhibition of recombinant human SIRT3 (118 to 399 residues) defatty-acylase activity expressed in Escherichia coli using SFP3 as substrate measured at 5 mins interval for 60 mins in presence of NAD+ by fluorescence assay
T3 sequence (Q9NTG7 whole entry): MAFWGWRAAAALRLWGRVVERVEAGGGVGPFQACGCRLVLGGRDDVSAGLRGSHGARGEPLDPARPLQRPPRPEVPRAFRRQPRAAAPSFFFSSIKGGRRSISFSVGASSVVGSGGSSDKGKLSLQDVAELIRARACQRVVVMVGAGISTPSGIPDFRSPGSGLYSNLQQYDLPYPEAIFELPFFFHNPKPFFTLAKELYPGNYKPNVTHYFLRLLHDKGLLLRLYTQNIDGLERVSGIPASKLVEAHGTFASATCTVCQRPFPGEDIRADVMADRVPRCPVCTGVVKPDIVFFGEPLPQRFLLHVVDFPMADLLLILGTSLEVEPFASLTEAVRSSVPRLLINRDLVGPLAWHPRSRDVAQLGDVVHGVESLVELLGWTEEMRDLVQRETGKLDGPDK

[8] = target: T3, NAD-dependent protein deacetylase sirtuin-3, mitochondrial; test: Inhibition of recombinant human SIRT3 (118 to 399 residues) demyristoylase activity expressed in Escherichia coli using p53(Myr)-AMC as substrate measured after 3 hrs in presence of NAD+ and trypsin by fluorescence assay
[9] = target: NAD-dependent protein deacylase sirtuin-6 (Homo sapiens, UniProt Q8N6T7); test: Inhibition of recombinant human N-terminal polyhis-tagged SIRT6 (1 to 355 residues) defatty-acylase activity expressed in Escherichia coli using SFP3 as substrate measured at 5 mins interval for 60 mins in presence of NAD+ by fluorescence assay
Outline: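 SIRT6 at 48 nM final with 2.5 μM SFP3 and 500 μM NAD⁺ in Tris-HCl pH 8.0 buffer with 150 mM NaCl, 1 mM DTT, 0.05% Triton X-100, final 0.2% DMSO. Enzyme added last. Fluorescence Ex 485/Em 535 nm read every 5 min for 60 min at 37 °C.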

SIRT2 = test: Stability of the compound in SIRT assay buffer assessed as parent compound remaining at 20 uM measured after 4 hrs in presence of recombinant human SIRT2 and NAD+ by HPLC analysis; assay type: physicochemical; conditions: read-out: Stability; outline: as §1
[10] = target: T2, NAD-dependent protein deacetylase sirtuin-2; test: Drug metabolism assessed as recombinant human SIRT2-mediated deacylation by measuring dabcyl-PH formation at 20 uM measured up to 4 hrs in presence of NAD+ by HPLC analysis; assay type: ADME; outline: as §1

Chain of NAD-dependent protein deacylase sirtuin-6 (Q8N6T7 whole entry, the tested form may be a part): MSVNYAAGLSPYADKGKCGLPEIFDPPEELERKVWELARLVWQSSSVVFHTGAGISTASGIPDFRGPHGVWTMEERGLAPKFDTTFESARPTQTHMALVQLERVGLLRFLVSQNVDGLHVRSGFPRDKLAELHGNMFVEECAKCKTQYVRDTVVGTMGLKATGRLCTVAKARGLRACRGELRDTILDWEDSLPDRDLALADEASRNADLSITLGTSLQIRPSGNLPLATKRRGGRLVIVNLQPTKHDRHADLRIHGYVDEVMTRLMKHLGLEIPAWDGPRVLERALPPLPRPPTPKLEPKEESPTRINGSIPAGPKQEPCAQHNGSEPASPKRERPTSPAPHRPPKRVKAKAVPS

SMILES	IC50 [1]	IC50 [2]	IC50 [3]	IC50 [4]	IC50 [5]	Drug metabolism [6]	IC50 [7]	IC50 [8]	IC50 [9]	remaining at 4 h, 20 µM (SIRT2)	Drug metabolism [10]
CC[C@H](C)[C@H](NC(=O)[C@H](CCCCNC(=O)Cc1ccc(/N=N/c2ccccc2)cc1)NC(=O)[C@@H](NC(C)=O)C(C)C)C(=O)N[C@@H](CCCCN)C(=O)N[C@@H](CCCCN)C(N)=O (Ac-VK(Phenylacetyl(4-E-phenylazo))IKK-NH2)	0.43 µM	0.12 µM	0.52 µM	1.4 µM	0.12 µM	–	–	–	–	–	–
CC[C@H](C)[C@H](NC(=O)[C@H](CCCNC(=N)N)NC(C)=O)C(=O)N[C@@H](CCCCNC(=O)c1ccc(/N=N/c2ccc(N(C)C)cc2)cc1)C(=O)N[C@@H](CCCNC(=N)N)C(=O)N[C@@H](Cc1ccc(O)cc1)C(N)=O (Ac-RIK(X2)RY-NH2)	–	1.6 µM	1.6 µM	> 2 µM	0.43 µM	Metabolite_Detected	0.77 µM	–	–	–	–
Cc1cc(C)nc(SCC(=O)Nc2ncc(Cc3cccc4ccccc34)s2)n1	> 10 µM	–	–	> 10 µM	–	–	–	–	–	–	–
C[C@H](NC(=O)[C@H](CCCCNC(=O)Cc1ccc(/N=N/c2ccc(OCc3ccccc3)cc2)cc1)NC(=O)OCc1ccccc1)C(N)=O	–	0.19 µM	–	–	> 2 µM	–	–	–	–	–	–
CC[C@H](C)[C@H](NC(=O)[C@@H](NC(=O)[C@H](CCCCNC(=O)c1ccc(/N=N/c2ccc(N(C)C)cc2)cc1)NC(=O)[C@H](CC(=O)O)NC(=O)[C@H](CO)NC(C)=O)[C@@H](C)O)C(N)=O (Ac-SDK(X2)TI-NH2)	–	1.2 µM	> 2 µM	> 2 µM	> 2 µM	–	> 2 µM	–	–	–	–
CC[C@H](C)[C@H](NC(=O)[C@H](CCCNC(=N)N)NC(C)=O)C(=O)N[C@@H](CCCCNC(=O)Cc1ccc(/N=N/c2ccccc2)cc1)C(=O)N[C@@H](CCCNC(=N)N)C(=O)N[C@@H](Cc1ccc(O)cc1)C(N)=O (Ac-RIK(Phenylacetyl(4-E-phenylazo))RY-NH2)	0.071 µM	0.18 µM	0.051 µM	0.048 µM	0.019 µM	–	0.077 µM	0.34 µM	–	–	–
CC[C@H](C)[C@H](NC(=O)[C@@H](NC(=O)[C@H](CCCCNC(=O)Cc1ccc(/N=N/c2ccccc2)cc1)NC(=O)[C@H](CC(=O)O)NC(=O)[C@H](CO)NC(C)=O)[C@@H](C)O)C(N)=O (Ac-SDK(Phenylacetyl(4-E-phenylazo))TI-NH2)	–	0.58 µM	> 2 µM	> 2 µM	1.5 µM	–	> 2 µM	–	–	–	–
CC[C@H](C)[C@H](NC(C)=O)C(=O)N[C@@H](CCCCNC(=O)Cc1ccc(/N=N/c2ccccc2)cc1)C(=O)N[C@@H](CCCNC(=N)N)C(N)=O	0.084 µM	0.11 µM	0.25 µM	0.27 µM	0.063 µM	–	–	–	–	–	–
CCCCCCCCCCCCCC(=O)NCCCC[C@H](NC(=O)OCc1ccccc1)C(=O)Nc1ccccc1	–	> 1 µM	–	–	> 2 µM	–	–	–	–	–	–
CC[C@H](C)[C@H](NC(=O)[C@H](CCCNC(=N)N)NC(C)=O)C(=O)N[C@@H](CCCCNC(=O)Cc1ccc(/N=N/c2ccc(N(C)C)cc2)cc1)C(=O)N[C@@H](CCCNC(=N)N)C(=O)N[C@@H](Cc1ccc(O)cc1)C(N)=O (Ac-RIK(X4)RY-NH2)	0.098 µM	0.17 µM	0.13 µM	0.4 µM	0.036 µM	–	0.11 µM	0.33 µM	–	> 99%	–

The remaining compounds from weak to strong by IC50 [2], led by results:

IC50 [1]	IC50 [2]	IC50 [3]	IC50 [4]	IC50 [5]	Drug metabolism [6]	IC50 [7]	IC50 [8]	IC50 [9]	remaining at 4 h, 20 µM (SIRT2)	Drug metabolism [10]	SMILES
–	1.1 µM	> 2 µM	1.7 µM	0.3 µM	–	1.5 µM	–	–	–	Metabolite_Detected	CC[C@H](C)[C@H](NC(=O)[C@H](CCCNC(=N)N)NC(C)=O)C(=O)N[C@@H](CCCCNC(=O)CCc1ccc(/N=N/c2ccc(N(C)C)cc2)cc1)C(=O)N[C@@H](CCCNC(=N)N)C(=O)N[C@@H](Cc1ccc(O)cc1)C(N)=O (Ac-RIK(X3)RY-NH2)
–	0.4 µM	> 2 µM	> 2 µM	> 2 µM	–	> 2 µM	–	–	–	–	C[C@H](NC(=O)[C@H](CCCCNC(=O)Cc1ccc(/N=N/c2ccc(OCCc3ccccc3)cc2)cc1)NC(=O)OCc1ccccc1)C(N)=O
0.14 µM	0.26 µM	0.19 µM	1.1 µM	0.068 µM	–	0.18 µM	0.48 µM	–	–	–	CC[C@H](C)[C@H](NC(=O)[C@H](CCCNC(=N)N)NC(C)=O)C(=O)N[C@@H](CCCCNC(=O)Cc1ccc(/N=N/c2ccc(N(CC)CC)cc2)cc1)C(=O)N[C@@H](CCCNC(=N)N)C(=O)N[C@@H](Cc1ccc(O)cc1)C(N)=O (Ac-RIK(X5)RY-NH2)
–	0.19 µM	–	–	> 2 µM	–	–	–	–	–	–	C[C@H](NC(=O)[C@H](CCCCNC(=O)Cc1ccc(/N=N/c2ccc(O)cc2)cc1)NC(=O)OCc1ccccc1)C(N)=O
0.026 µM	0.11 µM	0.044 µM	0.33 µM	0.022 µM	–	0.046 µM	0.13 µM	0.25 µM	–	–	CCCCCCCCCCCCCC(=S)NCCCC[C@H](NC(=O)[C@@H](NC(=O)[C@H](CCCNC(=N)N)NC(C)=O)[C@@H](C)CC)C(=O)N[C@@H](CCCNC(=N)N)C(=O)N[C@@H](Cc1ccc(O)cc1)C(N)=O (Ac-RI[Lys(thiomyristoyl)]RY-NH2)
0.05 µM	0.11 µM	0.044 µM	0.12 µM	0.019 µM	–	0.055 µM	0.19 µM	–	–	–	CC[C@H](C)[C@H](NC(=O)[C@H](CCCNC(=N)N)NC(C)=O)C(=O)N[C@@H](CCCCNC(=O)Cc1ccc(/N=N/c2ccc(O)cc2)cc1)C(=O)N[C@@H](CCCNC(=N)N)C(=O)N[C@@H](Cc1ccc(O)cc1)C(N)=O (Ac-RIK(X1)RY-NH2)
